What follows are molecules tested against T1, OR2W1 (Homo sapiens) (UniProt Q9Y3N9). Settings: stereoisomer not certain.
T1 sequence (whole entry): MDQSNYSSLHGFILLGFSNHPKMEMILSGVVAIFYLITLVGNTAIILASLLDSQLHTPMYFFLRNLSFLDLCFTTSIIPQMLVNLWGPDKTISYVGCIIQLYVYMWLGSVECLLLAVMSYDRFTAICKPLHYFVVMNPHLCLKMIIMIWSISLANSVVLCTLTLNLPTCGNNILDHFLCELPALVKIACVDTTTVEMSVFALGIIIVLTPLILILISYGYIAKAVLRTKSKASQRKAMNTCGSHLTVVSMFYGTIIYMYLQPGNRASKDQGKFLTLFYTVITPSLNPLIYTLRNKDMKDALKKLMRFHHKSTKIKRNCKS
Outline: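 Each receptor–molecule pair is labelled responsive or non-responsive (inactive) according to whether the original authors judged the measured signal statistically different from baseline. The data were taken from the main text and supplementary material of published papers and checked for typos and inconsistencies. Assay methods differed by source, with transient luciferase assays in mammalian cell lines being common.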

Odorant receptor agonist call, inactive:
C=CC(=O)CC, c1ccccc1, COc1ccc2ccc(=O)oc2c1, CSSc1ccoc1C, CCCCC(=O)C(C)=O, CCc1ncc(C)nc1CC, CSCCCO, Cc1cccc(O)c1, CC(C)CC=O, CCC=CCC=O, CCCCCC=O, CCC(=O)C1=NCCC1, CCCCCCCCC1CCC(=O)O1 (centres undefined), CC(=O)C(C)C(C)=O, CCC(=O)O, CCCC(O)CC(=O)OCC (centres undefined), CC1=CCC2CC1C2(C)C (centres undefined), CCCC(=O)C(C)CC (centres undefined), CCCC(C)=O, C=C1CCC2CC1C2(C)C (centres undefined), CCC(C)C=O (centres undefined), CCCCCCC(=O)[O-].[H+], CC(C)CO, COC(=O)C(C)C, Cc1occc1S, CC12CCC(CC1=O)C2(C)C (centres undefined), COc1nccnc1CC(C)C, CSCSC

Odorant receptor agonist call, active:
CC(=O)OCC=C(C)C, O=C1CCOc2ccccc21, CC(C)=CCCC(C)CCO (centres undefined), CCCCCCCO, CCC(=O)C(=O)CC, CCCCCCCCC(=O)O
